In brackets after ≈: the same amount, converted by molar mass. Activity calls are given as the source filed them. The rule behind the calls is not given here.
Key:
[1] = Inhibition of purified beta-lactamase Oxa-48 (unknown origin) using nitrocefin as substrate preincubated for 10 mins followed by substrate addition
How it was run: (§1)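 Test compound was preincubated 10 min with enzyme, then substrate was added and optical density was followed over time to determine Ki (μM). CTX-M-14 (class A), Oxa-48 (class D) and NDM-1 (class B) were purified enzymes; VIM-1 (class B) was a lysate. NDM-1 used imipenem as substrate; the other three used nitrocefin.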

[2] = test system: Mycobacterium tuberculosis; experiment: Antituberculosis activity against Mycobacterium tuberculosis H37Rv in glycerol-alanine salts medium incubated for 4 days by Microplate Alamar Blue assay; format: functional; details: 96 h
How it was run: (§2)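 MICs in μM were determined against M. tuberculosis H37Rv by Microplate Alamar Blue assay. Line 2 used 7H12 medium, which is 7H9 medium plus casitone, palmitic acid, albumin and catalase.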

[3] = Inhibition of beta-lactamase VIM-1 lysate (unknown origin) using nitrocefin as substrate preincubated for 10 mins followed by substrate addition; how it was run: as §1
[4] = Inhibition of purified beta-lactamase CTX-M-14 (unknown origin) using nitrocefin as substrate preincubated for 10 mins followed by substrate addition; how it was run: as §1
[5] = Inhibition of purified beta-lactamase NDM-1 (unknown origin) using imipenem as substrate preincubated for 10 mins followed by substrate addition; how it was run: as §1
[6] = test system: Mycobacterium tuberculosis; experiment: Antituberculosis activity against Mycobacterium tuberculosis H37Rv in 7H12 medium incubated for 4 days by Microplate Alamar Blue assay; format: functional; details: 96 h; how it was run: as §2
[7] = test system: Mycolicibacterium vaccae; experiment: Antibacterial activity against Mycobacterium vaccae IMET 10670 incubated for 18 to 24 hrs measured after 24 to 48 hrs by agar diffusion assay; format: functional, organism-based
How it was run: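 Kirby–Bauer agar diffusion assay; the read-out is the diameter of the inhibition zone in mm.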

O=C(COc1ccccc1)N[C@@H]1C(=O)N[C@H]1N(OCc1ccccc1)C(=O)c1ccccc1
Ki [1]: > 160 µM | MIC [2]: < 0.195 µM | Ki [3]: > 160 µM | Ki [4]: 0.05 µM | Ki [5]: > 160 µM | MIC [6]: 5.93 µM (≈ 2.64 µg/mL)

C[C@@H](O)[C@H]1C(=O)N[C@@H]1N(OCc1ccccc1)C(=O)c1ccccc1
Ki [1]: > 160 µM | MIC [2]: > 100 µM | Ki [3]: > 160 µM | Ki [4]: > 160 µM | Ki [5]: > 160 µM | MIC [6]: > 100 µM

C[C@@H](O[Si](C)(C)C(C)(C)C)[C@H]1C(=O)N[C@@H]1N(OCc1ccccc1)C(=O)c1ccccc1
Ki [1]: > 160 µM | MIC [2]: > 100 µM | Ki [3]: > 160 µM | Ki [4]: 0.25 µM | Ki [5]: > 160 µM | MIC [6]: > 100 µM

CC(C)(C)[Si](C)(C)N1C(=O)CC1N(OCc1ccccc1)C(=O)c1ccccc1 (racemic)
Ki [1]: 1.72 µM | MIC [2]: 0.28 µM | Ki [3]: > 160 µM | Ki [4]: > 160 µM | Activity [7]: inactive | Ki [5]: > 160 µM | MIC [6]: 49.2 µM (≈ 20.2 µg/mL)

C=CCON(C(=O)c1ccc([N+](=O)[O-])cc1)C1CC(=O)N1SC (racemic)
Ki [1]: > 160 µM | Ki [3]: 22.7 µM | Ki [4]: 0.64 µM | Ki [5]: 0.03 µM

CCOc1ccc(C(=O)N(OCc2ccccc2)C2CC(=O)N2)cc1 (racemic)
Ki [1]: > 160 µM | MIC [2]: 49.3 µM | Ki [3]: > 160 µM | Ki [4]: > 160 µM | Ki [5]: > 160 µM | MIC [6]: > 100 µM

O=C(Cc1ccccc1)N[C@@H]1C(=O)N[C@H]1N(OCc1ccccc1)C(=O)c1ccccc1
Ki [1]: > 160 µM | MIC [2]: 6.05 µM | Ki [3]: > 160 µM | Ki [4]: > 160 µM | Ki [5]: 5.54 µM | MIC [6]: > 100 µM

C[C@H]1COC2(CCN(c3nc(=O)c4cc(C(F)(F)F)cc([N+](=O)[O-])c4s3)CC2)O1 [BTZ-043]
MIC [2]: < 0.004 µM | MIC [6]: < 0.004 µM

CSN1C(=O)CC1N(OCc1ccccc1)C(=O)c1ccc([N+](=O)[O-])cc1 (racemic)
Ki [1]: > 160 µM | MIC [2]: 24.2 µM | Ki [3]: > 160 µM | Ki [4]: > 160 µM | Ki [5]: 0.97 µM | MIC [6]: > 100 µM

CCOc1ccc(C(=O)N(OCc2ccccc2)C2CC(=O)N2SC)cc1 (racemic)
Ki [1]: > 160 µM | MIC [2]: 34.8 µM | Ki [3]: > 160 µM | Ki [4]: > 160 µM | Ki [5]: 0.07 µM | MIC [6]: > 100 µM

CSN1C(=O)[C@@H](NC(=O)COc2ccccc2)[C@@H]1N(OCc1ccccc1)C(=O)c1cc([N+](=O)[O-])cc(C(F)(F)F)c1 (racemic)
Ki [1]: > 160 µM | MIC [2]: 64.1 µM | Ki [3]: > 160 µM | Ki [4]: > 160 µM | Ki [5]: 0.15 µM | MIC [6]: > 100 µM

O=C1CC(N(OCc2ccccc2)C(=O)c2cc([N+](=O)[O-])cc(C(F)(F)F)c2)N1 (racemic)
MIC [2]: 30.3 µM | MIC [6]: 44.7 µM (≈ 18.3 µg/mL)

CSN1C(=O)[C@@H](NC(=O)Cc2ccccc2)[C@@H]1N(OCc1ccccc1)C(=O)c1ccccc1 (racemic)
Ki [1]: 1.95 µM | MIC [2]: 11.6 µM | Ki [3]: 2.86 µM | Ki [4]: > 160 µM | Ki [5]: 0.07 µM | MIC [6]: 47.3 µM (≈ 22.5 µg/mL)

CC(=O)O[C@@H]1NC(=O)[C@H]1NC(=O)COc1ccccc1
Ki [1]: > 160 µM | Ki [3]: > 160 µM | Ki [4]: > 160 µM | Ki [5]: 5.87 µM

CSN1C(=O)CC1N(OCc1ccccc1)C(=O)c1ccccc1 (racemic)
MIC [2]: 17.9 µM | MIC [6]: > 50 µM

CSN1C(=O)[C@H]([C@@H](C)O[Si](C)(C)C(C)(C)C)[C@H]1N(OCc1ccccc1)C(=O)c1ccccc1
Ki [1]: > 160 µM | MIC [2]: 0.753 µM | Ki [3]: > 160 µM | Ki [4]: 0.4 µM | Activity [7]: inactive | Ki [5]: > 160 µM | MIC [6]: 10.3 µM (≈ 5.14 µg/mL)

C=CCON(C(=O)c1cc([N+](=O)[O-])cc(C(F)(F)F)c1)C1CC(=O)N1 (racemic)
Ki [1]: 1.93 µM | Ki [3]: > 160 µM | Ki [4]: > 160 µM | Ki [5]: > 160 µM

C=CCON(C(=O)c1ccc([N+](=O)[O-])cc1)C1CC(=O)N1 (racemic)
Ki [1]: > 160 µM | Ki [3]: > 160 µM | Ki [4]: > 160 µM | Ki [5]: > 160 µM

CO[C@H]1/C=C/O[C@@]2(C)Oc3c(C)c(O)c4c(O)c(c(/C=N/N5CCN(C)CC5)c(O)c4c3C2=O)NC(=O)/C(C)=C\C=C\[C@H](C)[C@H](O)[C@@H](C)[C@@H](O)[C@@H](C)[C@H](OC(C)=O)[C@@H]1C [RIFAMPIN]
MIC [2]: 0.04 µM | MIC [6]: 0.05 µM (≈ 0.0411 µg/mL)

CSN1C(=O)CC1N(OCc1ccccc1)C(=O)c1cc([N+](=O)[O-])cc(C(F)(F)F)c1 (racemic)
MIC [2]: 5.92 µM | MIC [6]: 23.4 µM (≈ 10.6 µg/mL)

C=CCON(C(=O)c1cc([N+](=O)[O-])cc(C(F)(F)F)c1)C1CC(=O)N1SC (racemic)
Ki [1]: > 160 µM | Ki [3]: 59.3 µM | Ki [4]: > 160 µM | Ki [5]: 0.04 µM

CSN1C(=O)[C@@H](NC(=O)COc2ccccc2)[C@@H]1N(OCc1ccccc1)C(=O)c1ccccc1 (racemic)
Ki [1]: > 160 µM | MIC [2]: > 50 µM | Ki [3]: > 160 µM | Ki [4]: > 160 µM | Activity [7]: inactive | Ki [5]: 0.06 µM | MIC [6]: 6 µM (≈ 2.95 µg/mL)

C[C@@H](O[Si](C)(C)C(C)(C)C)[C@H]1C(=O)N[C@@H]1N(O)C(=O)c1ccccc1
Ki [1]: > 160 µM | MIC [2]: > 50 µM | Ki [3]: > 160 µM | Ki [4]: 0.32 µM | Ki [5]: > 160 µM | MIC [6]: > 50 µM

CC(C)(C)[Si](C)(C)ON(C(=O)c1ccccc1)[C@@H]1NC(=O)[C@H]1NC(=O)COc1ccccc1 (racemic)
Ki [1]: > 160 µM | Ki [3]: 31.2 µM | Ki [4]: > 160 µM | Ki [5]: 0.96 µM

CSN1C(=O)[C@@H](NC(=O)Cc2ccccc2)[C@@H]1OC(C)=O
MIC [2]: 10.7 µM | MIC [6]: 47.6 µM (≈ 14.7 µg/mL)

Reference: ChEMBL document CHEMBL3785040, “Syntheses and Biological Evaluations of Highly Functionalized Hydroxamate Containing and N-Methylthio Monobactams as Anti-Tuberculosis and β-Lactamase Inhibitory Agents” (Medchemcomm, 2016)
